According to article PMC3014451 (Bioorganic & medicinal chemistry, 2010):
Values after ≈ are worked out from the molar mass of the structure shown.

How the values were obtained:
ALS = ALS patients; ref v; cited from earlier work
[1] = system: mutant G93A SOD1 aggregation in PC12 cells; experiment: Mutant SOD1-induced cytotoxicity protection assay; assay type: cell-based; conditions: maximum cell viability in cytotoxicity protection assay
PBS stability = assay type: physicochemical; conditions: 5 μM, 37 °C
Method in brief: (§1)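 Samples were taken at 15 s, 10, 20, 40 and 60 min and precipitated with acetonitrile containing haloperidol as internal standard, then analysed by LC-MS/MS for analyte/internal standard peak-area ratio. The plasma ratio was divided by the PBS ratio at the same time point.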

Mouse plasma stability = assay type: in vitro ADME
Method in brief: as §1

Microsomal stability [2] = assay type: in vitro ADME; conditions: mouse, liver microsomes
Method in brief: (§2)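 Test compound at 5 μM, in duplicate, with liver microsomes (0.275 mg/mL protein) in 100 mM potassium phosphate, 3 mM MgCl2, 2 mM NADPH, pH 7.4, at 37 °C; a parallel control omits NADPH. Aliquots at 15 sec to 60 min quenched in acidified acetonitrile. Parent quantified by LC-MS/MS against haloperidol internal standard. k from 1/Y-weighted exponential fit; T1/2 = ln2/k.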

[3] = Aqueous solubility screen in PBS; assay type: physicochemical; conditions: PBS with 1% DMSO
Microsomal stability [4] = assay type: in vitro ADME; conditions: human, liver microsomes, pH 7.4, CL’int, 37 °C, with NADPH
Method in brief: as §2

Nc1nc2ccc(OC(F)(F)F)cc2s1 [Riluzole]
prolongation of patient life (ALS): two to three

C[C@@H]1C[C@H]2O[C@@H]2/C=C\C=C\C(=O)Cc2c(Cl)c(O)cc(O)c2C(=O)O1 [radicicol]
efficacy (cell viability) [1]: 85%

Cc1cc(SCc2cc(=O)[nH][nH]2)c(Cl)cc1Cl [compound 1, 5-((2,4-Dichloro-5-methylphenylthio)methyl)-1H-pyrazol-3(2H)-one]
PBS Amount Remaining at 60 min (PBS stability): 100%
Recovery Plasma vs. PBS (Mouse plasma stability): 91%
CLint scaled at 5 μM (Microsomal stability [2]; pH 7.4, CL’int No NADPH, without NADPH): 61.2 mL/min/kg
CLint scaled at 5 μM (Microsomal stability [2]; pH 7.4, CL’int, 5 μM, 37 °C, with NADPH): 292 mL/min/kg
solubility at 1 h [3]: 16.4 µg/mL (≈ 56.7 µM)
CLint scaled at 5 μM (Microsomal stability [4]): 58.5 mL/min/kg
